From PubChem
ARFGAP1 inhibitor = inhibits rat ARF GTPase activating protein 1; Q62848; Arfgap1-stimulated ARF1 GTP hydrolysis, GDP FP detection; inhibition, % at 16.5 µM; actives 0.26% (n = 360,000);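 active = inhibition above a per-plate limit, mean inhibition of low control wells plus 3 SD, cut at about 25% in these data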;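 also: 0% = DMSO wells with enzyme and 100% = wells lacking Arfgap1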
Target sequence (Q62848 1-136 limits assumed): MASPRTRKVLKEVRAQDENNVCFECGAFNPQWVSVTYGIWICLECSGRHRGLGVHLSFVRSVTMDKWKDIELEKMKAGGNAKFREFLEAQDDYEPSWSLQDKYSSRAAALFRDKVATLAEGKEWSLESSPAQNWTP
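Repeats: one replicate per compound; assay system: rat Arfgap1 catalytic domain, aa 1-136; times: enzyme reaction 120 min at 25 °C after 20 min preincubation; detection: FP of antibody-bound GDP Alexa 633 tracer, ex 620/em 688 nm; benchmarks: high control wells lacking Arfgap1, low control full reaction with DMSO; reagent: human ARF1(Δ1-17)-GTP substrate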
TDP2 absorb = TDP2 (human) inhibition, absorbance primary screen; recombinant TDP2, T5PNP hydrolysis, p-nitrophenol absorbance 415 nm; inhibition, % at 12.8 µM; actives 0.34% (n = 370,000);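 active = inhibition above the mean of all tested compounds plus 3 SD, set per campaign, cut at about 25% in these data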;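 also: 0% = DMSO with enzyme and 100% = buffer with substrate but no TDP2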
Target sequence (O95551 whole entry, looked up): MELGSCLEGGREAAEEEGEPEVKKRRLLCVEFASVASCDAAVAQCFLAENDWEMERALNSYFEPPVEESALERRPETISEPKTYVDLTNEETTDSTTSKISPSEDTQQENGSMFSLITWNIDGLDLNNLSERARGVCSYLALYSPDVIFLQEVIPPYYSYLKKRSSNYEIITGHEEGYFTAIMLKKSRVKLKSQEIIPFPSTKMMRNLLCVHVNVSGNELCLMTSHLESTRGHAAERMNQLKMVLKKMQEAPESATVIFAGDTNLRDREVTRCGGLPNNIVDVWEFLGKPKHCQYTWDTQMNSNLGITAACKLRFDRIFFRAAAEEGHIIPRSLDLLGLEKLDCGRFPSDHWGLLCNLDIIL
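Incubation: 2 h at 37 °C; Test system: recombinant human TDP2; Quantity: enzyme 120 nM; Read-out basis: percent inhibition; Medium: 50 mM Tris-HCl pH 7.5 with Mg2+, KCl, DTT, BSA; Repeats: single replicate; Compound: 12.8 µM single point, 1% DMSO; Signal: epi absorbance; Reagent: 5 mM T5PNP chromogenic substrate; Benchmarks: no-enzyme high, DMSO-plus-enzyme low.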
UHRF1 MBD2 ctr = human UHRF1 methylated DNA binding inhibitors; AID 687016; actives 0.75% (n = 370,000); Q96T88; UHRF1 binding to methylated oligo, TR-FRET; inhibition, % at 4.4 µM; in the data active = inhibition above about 21%;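 also: UHRF1 SRA domain binding a hemimethylated CpG hairpin DNA probe; 0% = median of test compound wells and 100% = reference inhibitor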
LEDGF integ inh = blocks HIV-1 LEDGF/p75-dependent DNA integration; TR-FRET IN-LEDGF/p75 DNA integration, Eu/Cy5; inhibition, % at 3.7 µM; AID 743269; actives 0.64% (n = 370,000);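 active = inhibition above the screen-wide mean plus 3 SD, cut at about 13% in these data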;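 also: signal is the Cy5 over europium emission ratio at 671 and 618 nm; 0% = plate median of compound wells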
ASAP1 inh = blocks human ASAP1-stimulated Arf1 GTP hydrolysis. inhibition, % at 16.5 µM. Q9ULH1. GDP FP detection. actives 0.19% (n = 360,000); in the data active = inhibition above about 25%;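 also: 0% = vehicle with enzyme and substrate and 100% = no enzyme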
MBD2 inh = inhibitors of human MBD2 binding to methylated oligonucleotide; TR-FRET; Q9UBB5; actives 0.31% (n = 370,000); inhibition, % at 4.4 µM; in the data active = inhibition above about 13%
Active calls of the source: *. Compounds with a hit are over-represented: about 2% of the library has one in this group of screens.

How did O=C(c1sc2cccc(F)c2c1Cl)N1CCN(c2ncccn2)CC1 do in these assays?
ARFGAP1 inhibitor: -8; TDP2 absorb: 1; UHRF1 MBD2 ctr: 26*; LEDGF integ inh: -2; ASAP1 inh: 17; MBD2 inh: 11

What do the screens show for `CC(OC(=O)c1nn(C)c(=O)c2ccccc12)C(=O)NC1CCCCC1C` (centres undefined)?
ARFGAP1 inhibitor: -4; TDP2 absorb: -5; UHRF1 MBD2 ctr: 26*; LEDGF integ inh: -4; ASAP1 inh: 1; MBD2 inh: -1

How did COc1ccc(NC(=O)Cn2cc(C(C)=O)c3ccccc32)cc1 do in these assays?
ARFGAP1 inhibitor: -2; TDP2 absorb: 5; UHRF1 MBD2 ctr: 94*; LEDGF integ inh: 6; ASAP1 inh: 2; MBD2 inh: -4

Results for CCC(CC)C1C(C#N)=C(N)Oc2cc(C)oc(=O)c21 (centres undefined) ?
ARFGAP1 inhibitor: 4; TDP2 absorb: 2; UHRF1 MBD2 ctr: -3; LEDGF integ inh: -3; ASAP1 inh: -2; MBD2 inh: -1

How did Cc1ccc(NC(=O)c2ccc(-n3cccn3)c([N+](=O)[O-])c2)cc1 do in these assays?
ARFGAP1 inhibitor: -16; TDP2 absorb: -10; UHRF1 MBD2 ctr: -3; LEDGF integ inh: 0; ASAP1 inh: -8; MBD2 inh: -8

How did COC(=O)c1cnc(N)s1 do in these assays?
ARFGAP1 inhibitor: 0; TDP2 absorb: 7; UHRF1 MBD2 ctr: 23*; LEDGF integ inh: 3; ASAP1 inh: 12; MBD2 inh: 5

What do the screens show for `NS(=O)(=O)c1ccc(O)c(NC(=O)c2ccc([N+](=O)[O-])o2)c1`?
ARFGAP1 inhibitor: 6; TDP2 absorb: -12; UHRF1 MBD2 ctr: 42*; LEDGF integ inh: -3; ASAP1 inh: -4; MBD2 inh: -6

Results for CN1CC(=O)N2[C@@H](C[C@]3(c4c[nH]c5ccccc45)c4ccccc4N(S(=O)(=O)c4ccccc4)[C@H]23)C1=O ?
TDP2 absorb: 4; UHRF1 MBD2 ctr: 1; LEDGF integ inh: -1; MBD2 inh: 0

What do the screens show for `C[C@@H]1[C@@H](c2ccccc2)c2cc3ccccc3nc2C(=O)C[C@@H]1C(=O)N1CCCC1`?
TDP2 absorb: 6; UHRF1 MBD2 ctr: -3; LEDGF integ inh: -2; MBD2 inh: -2

What do the screens show for `COC1=C(Nc2ccc(OC)cc2)C(=O)C(OC)=C(Nc2ccc(OC)cc2)C1=O`?
ARFGAP1 inhibitor: 0; TDP2 absorb: 3; UHRF1 MBD2 ctr: -3; LEDGF integ inh: -4; ASAP1 inh: 16; MBD2 inh: 2

Results for CC(C)N(C(=O)[C@H]1C[C@H](CC(=O)NCCCN(C)C)C(=O)N2CCc3c([nH]c4cc(CCC(=O)N(C)C)ccc34)[C@]12C)C(C)C ?
ARFGAP1 inhibitor: -3; TDP2 absorb: -10; UHRF1 MBD2 ctr: 21*; LEDGF integ inh: 5; ASAP1 inh: 5; MBD2 inh: 5

Results for O=C(O)c1ccccc1C(=O)c1ccc(Sc2ccc(Cl)cc2)c([N+](=O)[O-])c1 ?
ARFGAP1 inhibitor: -8; TDP2 absorb: -13; UHRF1 MBD2 ctr: 21*; LEDGF integ inh: 1; ASAP1 inh: -4; MBD2 inh: 0

How did Oc1cccc(Nc2nc(O)c(/C=C3\C=Nc4ccccc43)s2)c1 do in these assays?
ARFGAP1 inhibitor: 6; TDP2 absorb: 0; UHRF1 MBD2 ctr: -3; LEDGF integ inh: 2; ASAP1 inh: 3; MBD2 inh: -4

Results for O=C(NCc1ccccc1)C1(C(=O)C2CC2)CC(c2ccccc2C(F)(F)F)=NO1 (centres undefined) ?
TDP2 absorb: 0; UHRF1 MBD2 ctr: 3; LEDGF integ inh: 2; MBD2 inh: -1

What do the screens show for `Cc1nn(-c2ccccc2)c(C)c1C(=O)OC(C)C(=O)NC1CCCCC1C` (centres undefined)?
ARFGAP1 inhibitor: 13; TDP2 absorb: -7; UHRF1 MBD2 ctr: 0; LEDGF integ inh: -1; ASAP1 inh: 7; MBD2 inh: 6

How did COc1cc2c(cc1OC)C(C)N(C(=O)C1=NN(c3cccc(C)c3)C(=O)CC1)CC2 (centres undefined) do in these assays?
ARFGAP1 inhibitor: -3; TDP2 absorb: 10; UHRF1 MBD2 ctr: 22*; LEDGF integ inh: 0; ASAP1 inh: 6; MBD2 inh: 10

How did Cc1cc(NC(=O)CSc2nnc(COc3ccccc3)n2Cc2ccco2)no1 do in these assays?
ARFGAP1 inhibitor: -9; TDP2 absorb: 1; UHRF1 MBD2 ctr: -2; LEDGF integ inh: 0; ASAP1 inh: 5; MBD2 inh: -1

How did CC(=O)c1cccc(OCc2cc(C(=O)NC3CCN(Cc4ccccc4)CC3)no2)c1 do in these assays?
ARFGAP1 inhibitor: 2; TDP2 absorb: -3; UHRF1 MBD2 ctr: 21*; LEDGF integ inh: -4; ASAP1 inh: -6; MBD2 inh: 9

What do the screens show for `COc1ccc(-c2nc3c4ccccc4ccn3c2CC2CCCCC2)cc1OC`?
ARFGAP1 inhibitor: -1; TDP2 absorb: 5; UHRF1 MBD2 ctr: 23*; LEDGF integ inh: 2; ASAP1 inh: 0; MBD2 inh: 7

Results for CCN(CC)S(=O)(=O)c1ccc(N2CCOCC2)c(NC(=O)COc2ccccc2C#N)c1 ?
ARFGAP1 inhibitor: 9; TDP2 absorb: -2; UHRF1 MBD2 ctr: 7; LEDGF integ inh: 4; ASAP1 inh: 37*; MBD2 inh: -1

How did O=C(NCCc1ccccc1)c1ccc(Sc2ccccc2Cl)c([N+](=O)[O-])c1 do in these assays?
TDP2 absorb: 5; UHRF1 MBD2 ctr: -5; LEDGF integ inh: 4; MBD2 inh: 1

Results for COC(=O)C1CN(CCO)CCS(=O)(=O)N1Cc1cn(Cc2ccccc2Br)nn1 (centres undefined) ?
TDP2 absorb: -12; UHRF1 MBD2 ctr: -1; LEDGF integ inh: 3; MBD2 inh: 1

What do the screens show for `COC(=O)c1ccc(=O)n(CC(=O)c2ccc(Cl)cc2)c1`?
ARFGAP1 inhibitor: 11; TDP2 absorb: 2; UHRF1 MBD2 ctr: 27*; LEDGF integ inh: 1; ASAP1 inh: -11; MBD2 inh: 3

Results for CCc1ccc(S(=O)(=O)Nc2ccc(-c3ccc4nnc(C)n4n3)cc2)s1 ?
ARFGAP1 inhibitor: -1; TDP2 absorb: -6; UHRF1 MBD2 ctr: -1; LEDGF integ inh: -3; ASAP1 inh: 7; MBD2 inh: -1

What do the screens show for `CCCN1CCN(CCCNC(=S)Nc2ccc3nc(N4CCN(CC)CC4)cc(C)c3c2)CC1`?
ARFGAP1 inhibitor: -4; TDP2 absorb: -1; UHRF1 MBD2 ctr: 4; LEDGF integ inh: 3; ASAP1 inh: -16; MBD2 inh: 7

What do the screens show for `COc1ccc(CCNC(=O)CSc2nc(O)cc(=O)[nH]2)cc1OC`?
ARFGAP1 inhibitor: -7; TDP2 absorb: -6; UHRF1 MBD2 ctr: 0; LEDGF integ inh: -1; ASAP1 inh: -8; MBD2 inh: 0
